Measured values from different studies.
Protocols differ between the studies behind these lines.
Cell line: HEL
Read-out: cell growth or viability

SMILES	time	CC50 [µM]
Nc1nc2c(ncn2COCCO)c(=O)[nH]1	–	440
C[C@H](NC(=O)[C@@]1(Cc2ccccc2)CCN1C(=O)OCc1ccccc1)C(=O)N(C)C	72 h	> 100
CCOP(=O)(OCC)[C@@H]1C[C@H](n2cc(-c3nccn3C)nn2)ON1C	72 h	> 100
CCCCCCCCCCCCCCCCOCCCOP(=O)(O)COCCn1cnc2c(=O)[nH]c(=O)[nH]c21	72 h	10
CCOP(=O)(OCC)[C@@H]1C[C@@H](n2cc(Cn3ccc(=O)[nH]c3=O)nn2)ON1C (racemic)	72 h	> 100
O=c1[nH]c(=O)c2ncn(CC(CO)OCP(=O)(O)O)c2[nH]1 (racemic)	72 h	≥ 300
C[C@H](NC(=O)[C@]1(Cc2ccccc2)CCN1C(=O)OCc1ccccc1)C(=O)NCc1ccccc1	72 h	42
CCOP(=O)(OCC)[C@H]1C[C@@H](Cn2c(=O)n(C(=O)c3ccccc3)c(=O)c3ccccc32)ON1C	–	> 100
CC(C)CNC(=O)[C@H](C)NC(=O)[C@@]1(Cc2ccccc2)CCN1C(=O)OCc1ccccc1	72 h	> 100
CCOP(=O)(OCC)[C@@H]1C[C@@H](n2cc(Cn3ccc(NC(C)=O)nc3=O)nn2)ON1C (racemic)	72 h	> 100
